Test results reported in ChEMBL document CHEMBL4145683, “Total Synthesis and Structure-Activity Relationships Study of Odilorhabdins, a New Class of Peptides Showing Potent Antibacterial Activity” (J Med Chem, 2018).
Converted amounts (≈) assume the structure as drawn. Non-standard residues stand in square brackets, D forms with d. Residues, ends and D or L forms follow the SMILES beside them. *: point of attachment. Dab(3S-OH) = NC[C@H](O)[C@H](N)C(=O)O; ΔZArg = N=C(N)NCC/C=C(\N)C(=O)O; dOrn = NCCC[C@@H](N)C(=O)O; Dab = NCC[C@H](N)C(=O)O; Abu = CC[C@H](N)C(=O)O; NH(CH2)4NH2 = NCCCCN*

Experiments:
Klebsiella pneumoniae [1] = test: Antimicrobial activity against Klebsiella pneumoniae ATCC 43816 by broth microdilution method; type: functional
Procedure, shortened: (§1)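 Broth microdilution MIC per CLSI M07-A10, with inoculum prepared by direct colony suspension. Reference strains were from ATCC and NCTC.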

Escherichia coli [2] = test: Inhibition of bacterial protein synthesis in cell-free Escherichia coli incubated for 1 hr and measured for every 20 mins by bacterial cell-free transcription-translation assay; type: functional; settings: Escherichia coli
Procedure, shortened: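 E. coli cell-free coupled transcription-translation used a GFP gene in pEXP5-CT as template, started with 1 μg plasmid in 50 μL reactions. Feed buffer was added at 30 min, with incubation at 30 °C. Fluorescence (ex 475/em 520 nm) was read every 20 min. IC50 was taken at 1 h after feed addition from a four-parameter log(inhibitor)–response fit. Duplicates.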

Escherichia coli [3] = test: microbe, parasite or virus in culture; settings: ATCC 25922
Klebsiella pneumoniae [4] = test: Antimicrobial activity against Klebsiella pneumoniae ATCC BAA-1904 by broth microdilution method; type: functional; procedure, shortened: as §1
Klebsiella pneumoniae [5] = test: Antimicrobial activity against Klebsiella pneumoniae NCTC 13439 by broth microdilution method; type: functional; procedure, shortened: as §1
Klebsiella pneumoniae [6] = test: Antimicrobial activity against Klebsiella pneumoniae ATCC BAA-1905 by broth microdilution method; type: functional; procedure, shortened: as §1
Klebsiella pneumoniae [7] = test: Antimicrobial activity against Klebsiella pneumoniae ATCC BAA-2146 by broth microdilution method; type: functional; procedure, shortened: as §1
Klebsiella pneumoniae [8] = test: Antimicrobial activity against Klebsiella pneumoniae ATCC BAA-2473 by broth microdilution method; type: functional; procedure, shortened: as §1
Klebsiella pneumoniae [9] = test: Antimicrobial activity against Klebsiella pneumoniae NCTC 13442 by broth microdilution method; type: functional
Procedure, shortened: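 CLSI broth microdilution with direct colony suspension inoculum, per CLSI M07-A10. Reference strain taken from the NCTC collection.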

Escherichia coli [10] = test: Antimicrobial activity against Escherichia coli ATCC BAA-2452 by broth microdilution method; type: functional; procedure, shortened: as §1
Klebsiella pneumoniae [11] = test: Antimicrobial activity against Klebsiella pneumoniae ATCC BAA-2472 by broth microdilution method; type: functional; procedure, shortened: as §1
Klebsiella pneumoniae [12] = test: Antimicrobial activity against Klebsiella pneumoniae NCTC 13443 by broth microdilution method; type: functional; procedure, shortened: as §1
Escherichia coli [13] = test: Antimicrobial activity against Escherichia coli ATCC BAA-2469 by broth microdilution method; type: functional; procedure, shortened: as §1
Escherichia coli [14] = test: Antimicrobial activity against Escherichia coli ATCC BAA-2340 by broth microdilution method; type: functional; procedure, shortened: as §1
Enterobacter cloacae = test: Antimicrobial activity against Enterobacter cloacae ATCC BAA-2468 by broth microdilution method; type: functional
Klebsiella pneumoniae [15] = test: Antimicrobial activity against Klebsiella pneumoniae NCTC 13438 by broth microdilution method; type: functional; procedure, shortened: as §1
Klebsiella pneumoniae [16] = test: Antimicrobial activity against Klebsiella pneumoniae ATCC 13883 by broth microdilution method; type: functional; procedure, shortened: as §1
[17] = Klebsiella pneumoniae, ATCC 43816, read-out: MIC

| Compound | MIC (Klebsiella pneumoniae [1]; [17]) | IC50 (Escherichia coli [2]) | MIC (Escherichia coli [3]) | further results |
| --- | --- | --- | --- | --- |
| N=C(N)NCCC[C@@H](NC(=O)[C@H](CCCCN)NC(=O)[C@H](Cc1cnc[nH]1)NC(=O)[C@@H]1CCCN1C(=O)[C@@H](CCCN)NC(=O)CNC(=O)[C@@H](NC(=O)[C@@H](NC(=O)[C@@H](N)CCCCN)[C@@H](O)CN)[C@@H](O)CN)C(=O)N[C@@H](CCCCN)C(=O)NCCCCN (H-K[Dab(3S-OH)][Dab(3S-OH)]G[dOrn]PHK[dR]K-{NH(CH2)4NH2}) | 16 µg/mL (≈ 12.6 µM) | 980 nM | 16 µg/mL (≈ 12.6 µM) |  |
| C[C@H](NC(=O)[C@@H]1CCCN1C(=O)[C@@H](CCCN)NC(=O)CNC(=O)[C@@H](NC(=O)[C@@H](NC(=O)[C@@H](N)CCCCN)[C@@H](O)CN)[C@@H](O)CN)C(=O)N[C@@H](CCCCN)C(=O)N/C(=C\CCNC(=N)N)C(=O)N[C@@H](CCCCN)C(=O)NCCCCN (H-K[Dab(3S-OH)][Dab(3S-OH)]G[dOrn]PAK[ΔZArg]K-{NH(CH2)4NH2}) | 8 µg/mL (≈ 6.68 µM) | 390 nM | 8 µg/mL (≈ 6.68 µM) |  |
| N=C(N)NCC/C=C(\NC(=O)[C@H](CCCCN)NC(=O)[C@H](Cc1cnc[nH]1)NC(=O)[C@@H]1CCCN1C(=O)[C@@H](CCCN)NC(=O)CNC(=O)[C@@H](NC(=O)[C@H](CCN)NC(=O)[C@@H](N)CCCCN)[C@@H](O)CN)C(=O)N[C@@H](CCCCN)C(=O)NCCCCN (H-K[Dab][Dab(3S-OH)]G[dOrn]PHK[ΔZArg]K-{NH(CH2)4NH2}) | 64 µg/mL (≈ 51.3 µM) | 5910 nM | > 64 µg/mL |  |
| C[C@H](NC(=O)[C@@H](N)CCCCN)C(=O)N[C@H](C(=O)NCC(=O)N[C@H](CCCN)C(=O)N1CCC[C@H]1C(=O)N[C@@H](Cc1cnc[nH]1)C(=O)N[C@@H](CCCCN)C(=O)N/C(=C\CCNC(=N)N)C(=O)N[C@@H](CCCCN)C(=O)NCCCCN)[C@@H](O)CN | > 64 µg/mL | 4500 nM | > 64 µg/mL |  |
| N=C(N)NCC/C=C(\NC(=O)[C@H](CCCCN)NC(=O)[C@H](Cc1cnc[nH]1)NC(=O)[C@@H]1CCCN1C(=O)[C@@H](CCCN)NC(=O)CNC(=O)[C@@H](NC(=O)[C@@H](N)[C@@H](O)CN)[C@@H](O)CN)C(=O)N[C@@H](CCCCN)C(=O)NCCCCN | > 64 µg/mL | > 40000 nM | > 64 µg/mL |  |
| GENTAMICIN |  |  |  | MIC (Klebsiella pneumoniae [4]): 16 µg/mL; MIC (Klebsiella pneumoniae [5]): 1 µg/mL; MIC (Klebsiella pneumoniae [6]): 32 µg/mL; MIC (Klebsiella pneumoniae [7]): > 64 µg/mL; MIC (Klebsiella pneumoniae [8]): > 64 µg/mL; MIC (Klebsiella pneumoniae [9]): 0.25 µg/mL; MIC (Klebsiella pneumoniae [1]): 0.25 µg/mL; MIC (Escherichia coli [10]): > 64 µg/mL; MIC (Klebsiella pneumoniae [11]): > 64 µg/mL; MIC (Klebsiella pneumoniae [12]): > 64 µg/mL; MIC (Escherichia coli [13]): > 64 µg/mL; MIC (Escherichia coli [14]): 1 µg/mL; MIC (Enterobacter cloacae): > 64 µg/mL; MIC (Klebsiella pneumoniae [15]): 2 µg/mL; MIC (Klebsiella pneumoniae [16]): 1 µg/mL |
| N=C(N)NCC/C=C(\NC(=O)[C@H](CCCCN)NC(=O)[C@H](Cc1cnc[nH]1)NC(=O)[C@@H]1CCCN1C(=O)[C@@H](CCCN)NC(=O)CNC(=O)[C@H](CCN)NC(=O)[C@@H](NC(=O)[C@@H](N)CCCCN)[C@@H](O)CN)C(=O)N[C@@H](CCCCN)C(=O)NCCCCN (H-K[Dab(3S-OH)][Dab]G[dOrn]PHK[ΔZArg]K-{NH(CH2)4NH2}) | 4 µg/mL (≈ 3.2 µM) | 1100 nM | 4 µg/mL (≈ 3.2 µM) |  |
| CC(C)[C@H](NC(=O)[C@@H](NC(=O)[C@@H](N)CCCCN)[C@@H](O)CN)C(=O)NCC(=O)N[C@H](CCCN)C(=O)N1CCC[C@H]1C(=O)N[C@@H](Cc1cnc[nH]1)C(=O)N[C@@H](CCCCN)C(=O)N/C(=C\CCNC(=N)N)C(=O)N[C@@H](CCCCN)C(=O)NCCCCN (H-K[Dab(3S-OH)]VG[dOrn]PHK[ΔZArg]K-{NH(CH2)4NH2}) | 2 µg/mL (≈ 1.6 µM) | 800 nM | 4 µg/mL (≈ 3.21 µM) |  |
| C[C@@H](NC(=O)CNC(=O)[C@@H](NC(=O)[C@@H](NC(=O)[C@@H](N)CCCCN)[C@@H](O)CN)[C@@H](O)CN)C(=O)N1CCC[C@H]1C(=O)N[C@@H](Cc1cnc[nH]1)C(=O)N[C@@H](CCCCN)C(=O)N/C(=C\CCNC(=N)N)C(=O)N[C@@H](CCCCN)C(=O)NCCCCN | > 64 µg/mL | > 40000 nM | > 64 µg/mL |  |
| CC[C@H](NC(=O)[C@@H](NC(=O)[C@@H](N)CCCCN)[C@@H](O)CN)C(=O)NCC(=O)N[C@H](CCCN)C(=O)N1CCC[C@H]1C(=O)N[C@@H](Cc1cnc[nH]1)C(=O)N[C@@H](CCCCN)C(=O)N/C(=C\CCNC(=N)N)C(=O)N[C@@H](CCCCN)C(=O)NCCCCN (H-K[Dab(3S-OH)][Abu]G[dOrn]PHK[ΔZArg]K-{NH(CH2)4NH2}) | 4 µg/mL (≈ 3.24 µM) | 730 nM | 4 µg/mL (≈ 3.24 µM) |  |
